What was measured:
[1] = biological target: recombinant wild type human BCA2 (Homo sapiens, UniProt Q9Y4L5); assay: Recombinant BCA2 autoubiquitination assay; assay type: biochemical; settings: 50 μM compound, 30 min preincubation
In short: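 Test compound stocks (10 mM in DMSO) were diluted in reaction buffer and preincubated with 10 ng recombinant His-BCA2 (final 5 or 50 μM) for 30 min at room temperature. ATP (20 mM stock), ubiquitin (1 μg), rabbit E1 (20 ng) and human UbcH5b (20 ng) were added in Tris-HCl pH 8.0/DTT/MgCl2 buffer. Reactions ran 1 h at 30 °C, then SDS-PAGE and anti-ubiquitin immunoblot.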

MCF-7 cells [2] = assay: Zinc chloride rescue of growth inhibition, MTT assay in MCF-7; assay type: cell-based, human; settings: for Growth inhibitory activity in presence of zinc chloride: compound at its IC50, ZnCl2 600 nM to 75 μM, 5 days, MCF-7
[3] = cited from earlier work
MCF-7 cells [4] = assay: MTT proliferation assay, MCF-7; assay type: cell-based, human; settings: for Mean IC50 ±SD in MCF-7: MTT assay, 72 hour drug exposure (footnote a), BCA2 +ve, ER +ve, three independent experiments; for IC100 (100% growth inhibitory concentration) in MCF-7: delineated from MTT growth curves
In short: (§1)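 Exponentially growing cells were kept in RPMI 1640 with 10% heat-inactivated FBS at 37 °C and 5% CO2. They were dosed with test compound from 0.00001 to 10 μM and read by MTT. Each compound was tested in triplicate. Active compounds had three independent experiments, reported as mean ± SD. IC50 and IC100 were read from growth curves.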

T47D cells = assay: MTT proliferation assay, T47D; assay type: cell-based, human; settings: 72 hour drug exposure (footnote a), BCA2 +ve, ER +ve
In short: as §1

BCA2 = BCA2 (Homo sapiens, UniProt Q9Y4L5); assay: Endogenous BCA2 protein stability in MCF-7 cells; assay type: cell-based; settings: 16 hrs exposure at IC100 concentration, compound alone
In short: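 MCF-7 cells (1×10^6) were seeded and grown overnight, then exposed for 16 h to test compound alone, or with cycloheximide (100 μM) and/or a proteasome inhibitor (10 μM). DMSO vehicle controls ran for 16 h. Whole-cell lysates were immunoblotted with in-house anti-BCA2 antibodies, using beta-actin as the loading control.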

[5] = test system: BCA2+ cells (MCF-7, T47D, MDA-MB-231/ER); assay: MTT assay, BCA2-positive breast cancer cell lines as a group; assay type: cell-based, human; settings: active if IC50 <10 μM
In short: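 MCF-7, T47D and MDA-MB-231/ER (a stable ERα-transfected, G418-selected clone of MDA-MB-231 kept in 1mg/mL G418) were grown in RPMI 1640 with 10% heat-inactivated FBS at 37 °C and 5% CO2. Exponentially growing cells were exposed to test compound at 0.00001–10 μM for 72 h, and growth was read by MTT. IC50 values came from growth curves, with triplicate wells and three independent experiments (mean ± SD).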

[6] = test system: BCA2 low/− cells (MDA-MB-231 or MCF10A); assay: MTT assay, BCA2 low/negative cells as a group; assay type: cell-based, human; settings: active if IC50 <10 μM
In short: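 MDA-MB-231 (BCA2 low/−, ER −) was grown in RPMI 1640 with 10% heat-inactivated FBS, and normal MCF10A mammary epithelial cells in MEGM, both at 37 °C and 5% CO2. Exponentially growing cells received test compound at 0.00001–10 μM for 72 h, followed by MTT read-out. IC50 values came from growth curves, with triplicate wells and three independent experiments (mean ± SD).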

ALDH1 = biological target: T1, ALDH1 (Homo sapiens, UniProt P00352); assay: ALDH1 inhibition in K562 cells; assay type: cell-based; settings: for ALDH-inhibitory activity (in words): K562 cells, 15 μM
T1 sequence (P00352 2-501 limits assumed): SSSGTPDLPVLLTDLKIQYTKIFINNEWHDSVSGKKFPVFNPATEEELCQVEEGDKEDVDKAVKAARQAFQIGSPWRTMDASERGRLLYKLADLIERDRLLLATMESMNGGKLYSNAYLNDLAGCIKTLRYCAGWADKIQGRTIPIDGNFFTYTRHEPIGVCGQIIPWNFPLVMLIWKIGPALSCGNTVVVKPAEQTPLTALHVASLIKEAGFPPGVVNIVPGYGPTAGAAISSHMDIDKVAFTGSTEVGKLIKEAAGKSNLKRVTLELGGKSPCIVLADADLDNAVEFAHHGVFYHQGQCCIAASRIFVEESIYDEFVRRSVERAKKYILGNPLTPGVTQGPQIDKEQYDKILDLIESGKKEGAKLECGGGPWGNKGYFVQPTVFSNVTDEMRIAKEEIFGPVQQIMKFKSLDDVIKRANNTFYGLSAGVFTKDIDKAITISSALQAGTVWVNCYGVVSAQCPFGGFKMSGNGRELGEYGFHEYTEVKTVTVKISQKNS

MDA-MB-231 cells = assay: MTT proliferation assay, MDA-MB-231; assay type: cell-based; settings: Homo sapiens, MDA-MB-231, 72 h, read-out: Mean IC50 ±SD in MDA-MB-231
In short: as §1

Chain of recombinant wild type human BCA2 (Q9Y4L5 whole entry): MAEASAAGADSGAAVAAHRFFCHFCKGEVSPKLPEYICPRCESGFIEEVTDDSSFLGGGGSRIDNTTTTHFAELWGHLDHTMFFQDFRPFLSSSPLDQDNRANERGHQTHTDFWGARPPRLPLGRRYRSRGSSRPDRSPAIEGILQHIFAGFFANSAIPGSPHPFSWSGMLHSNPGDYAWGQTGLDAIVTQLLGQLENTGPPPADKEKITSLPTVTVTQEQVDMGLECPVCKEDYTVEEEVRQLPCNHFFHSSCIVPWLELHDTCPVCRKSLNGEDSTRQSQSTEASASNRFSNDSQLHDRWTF
Chain of BCA2 (Q9Y4L5 whole entry): as above

Row | Inhibition of autoubiquitination of recombinant BCA2 [1] | ALDH-inhibitory activity (in words) (ALDH1) | IC50 (MDA-MB-231 cells) [µM] | ALDH+ K562 cells (%) (ALDH1; compound 15 μM, 45 min at 37 °C) | SMILES | Growth inhibitory activity in presence of zinc chloride (MCF-7 cells [2]) | Oral bioavailability [3] [%] | Mean IC50 ±SD in MCF-7 (MCF-7 cells [4]) | IC100 (100% growth inhibitory concentration) in MCF-7 (MCF-7 cells [4]) [µM] | Mean IC50 ±SD in T47D (T47D cells) | BCA2 protein levels in MCF-7 cells (BCA2) | Activity in BCA2+ cells [5] | Activity in BCA2 low/− cells [6] | Effect on the growth of MCF-7 cells (MCF-7 cells [2]; zinc chloride alone)
1 | abolish the autoubiquitination activity |  |  |  | CCN(CC)C(=S)SSC(=S)N(CC)CC [Compound 1, bis(diethylaminothiocarbonyl)-disulfide, reference compound] | completely abolished | > 80 |  |  |  |  |  |  | 
2 |  |  |  |  | C1CN(SSN2CCOCC2)CCO1 [Compound 4, 4,4′-dithiodimorpholine] |  |  |  |  |  |  | inactive | inactive | 
3 | abolish the autoubiquitination activity | lack ALDH-inhibitory activity |  |  | CCCCCCSSC(=S)N(CC)CC [Compound 5d, Hexyl diethylcarbamo(dithioperoxo)thioate] | completely abolished |  | submicromolar | 1 | submicromolar | marked reduction | active | inactive | 
4 | abolish the autoubiquitination activity | lack ALDH-inhibitory activity | > 10 | 36.9 ± 3.15 | CCN(CC)C(=S)SSCCO [Compound 5f, 2-Hydroxyethyl diethylcarbamo(dithioperoxo)thioate] |  |  | submicromolar |  | submicromolar |  | active | inactive | 
5 |  |  |  |  | [Cl-].[Cl-].[Zn+2] [Zinc chloride, zinc (II) chloride] |  |  |  |  |  |  |  |  | no effect

Row | SMILES | Inhibition of autoubiquitination of recombinant BCA2 [1] | ALDH-inhibitory activity (in words) (ALDH1) | IC50 (MDA-MB-231 cells) [µM] | ALDH+ K562 cells (%) (ALDH1; compound 15 μM, 45 min at 37 °C) | Growth inhibitory activity in presence of zinc chloride (MCF-7 cells [2]) | Oral bioavailability [3] [%] | Mean IC50 ±SD in MCF-7 (MCF-7 cells [4]) | IC100 (100% growth inhibitory concentration) in MCF-7 (MCF-7 cells [4]) [µM] | Mean IC50 ±SD in T47D (T47D cells) | BCA2 protein levels in MCF-7 cells (BCA2) | Activity in BCA2+ cells [5] | Activity in BCA2 low/− cells [6] | Effect on the growth of MCF-7 cells (MCF-7 cells [2]; zinc chloride alone)
6 | S=C(SSC(=S)N1CCCCC1)N1CCCCC1 [Compound 3a, Bis(piperidinylthiocarbonyl)disulfide] | abolish the autoubiquitination activity |  |  |  | completely abolished |  | submicromolar | 0.25 | submicromolar | marked reduction |  |  | 
7 | S=C(SSC(=S)N1CCCC1)N1CCCC1 [Compound 3c, Bis(pyrrolidinylthiocarbonyl)disulfide] | abolish the autoubiquitination activity |  |  |  |  |  | submicromolar |  | submicromolar |  |  |  | 
